Bioassay records from PubChem BioAssay.
CRFBP-R2 agonist – agonists of CRF-BP/CRF-R2 complex, primary screen, cell-based, HEK293, calcium dye fluorescence, uHTS | CRF-binding protein / CRF receptor 2 complex (human) | calcium dye fluorescence (FLIPR); percent of saturating CRF peptide response | activation, % at 13.2 µM | 0.46% of 350,000 active | AID 588473, 2011;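 active means activation of at least 50%, plus an integration ratio under a set limit after plate pattern correction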;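 further: plate controls were neutral control wells without compound for no effect and CRF at EC100 for full effect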
TAAR1 antag – human TAAR1 antagonists, primary screen, Fluo-8 calcium fluorescence, CHO RD-HGA16 cells; AID 624466, 2012; inhibition, % at 3 µM; 1.5% of 360,000 active; Trace amine-associated receptor 1 (Homo sapiens), Q96RJ0; antagonist;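 active means inhibition above a per-plate cutoff, the mean inhibition of test compounds on that plate plus 3 SD, cut at about 49% in these data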;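 further: 0% = DMSO plus EC80 beta-PEA response and 100% = DMSO alone without agonist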
Target sequence (Q96RJ0 whole entry, looked up): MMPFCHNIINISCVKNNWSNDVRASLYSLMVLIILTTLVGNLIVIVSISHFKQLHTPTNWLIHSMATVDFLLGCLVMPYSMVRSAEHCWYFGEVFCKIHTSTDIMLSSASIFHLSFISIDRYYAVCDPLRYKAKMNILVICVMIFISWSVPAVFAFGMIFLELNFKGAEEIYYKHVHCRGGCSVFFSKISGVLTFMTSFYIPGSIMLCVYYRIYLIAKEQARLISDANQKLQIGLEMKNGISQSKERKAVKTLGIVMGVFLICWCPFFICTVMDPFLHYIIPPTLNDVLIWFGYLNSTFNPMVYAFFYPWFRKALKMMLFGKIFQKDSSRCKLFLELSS
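Test system: hTAAR1-expressing CHO RD-HGA16 cells, Gα16-coupled; Probe or stimulus: EC80 β-phenethylamine stimulus; Compound dosing: single nominal final test compound concentration of 3 µM; Timing: 140 s kinetic read after compound, 140 s after agonist; Signal: Fluo-8 calcium-sensitive fluorescence; Measure: % inhibition of agonist calcium response; Controls: DMSO and EC80 PEA controls.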
TAAR1 ag – human TAAR1 agonists, primary screen, Fluo-8 calcium fluorescence, CHO RD-HGA16 cells; vehicle wells 0%, saturating PEA agonist 100%; activation, % at 3 µM; 0.99% of 360,000 active; AID 624467, 2012;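 active means activation above the mean activation of all test compounds in the run plus 3 SD, cut at about 38% in these data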
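System: CHO-derived RD-HGA16 cells with stable Gα16 and human TAAR1. Times: 17-24 h plating, Fluo-8 75 min 37 °C, 30 min RT. Measured by: calcium-sensitive Fluo-8 signal, excitation 470-495, emission 515-575 nm. Read-out basis: % activation relative to PEA EC100 response. Control set: DMSO and PEA EC100. Repeats: no replicates (n 1).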
TMEM16A act – TMEM16A chloride channel activators or potentiators, primary screen, cell-based, HTS; HEK293 TMEM16A/YFP-H148Q/I152L, iodide quench fluorescence; hits give low values; 0.3% of 340,000 active; AID 623877, 2012; Anoctamin-1 (Mus musculus), Q8BHY3; B-score at 10 µM;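 active means fluorescence-ratio B-score plate-corrected deviation score at least 3 library SD below zero, with starting fluorescence score within 5 deviations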;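 further: channel opened by trigger with iodide after compound preincubation; score built on the fluorescence ratio of max minus min over baseline; more negative score means more quench and so TMEM16A activation or potentiation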
TMEM16A inh – TMEM16A chloride channel inhibitors, primary screen, cell-based, HTS; Anoctamin-1 (Mus musculus), Q8BHY3; HEK293 TMEM16A/YFP iodide influx fluorescence, ionomycin; 1.2% of 310,000 active; normalized B-score (activity score, 25-100; higher = stronger inhibition) at 10 µM; AID 588511, 2011;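 active means ratio plate-corrected score three or more library SD toward inhibition, starting fluorescence score within five deviations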;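 further: score derived from kinetic fluorescence span divided by baseline fluorescence per well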
CRFBP-R2 block – antagonists of CRF-BP/CRF-R2 complex, primary screen, cell-based, HEK293, calcium dye fluorescence, uHTS. CRF-induced calcium fluorescence. inhibition, % at 11.8 µM. 0.59% of 350,000 active. AID 588475, 2011;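 active means inhibition of the ligand-induced calcium signal above about 50% at the single tested concentration, limit read from the data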
TAAR1 nonsel count – nonselective antagonists in TAAR1 counter-screen cells, counter-screen for hTAAR1 antagonist project, cell-based, fluorescence, calcium; inhibition, % at 3 µM; 77% of 2,400 active; shares compounds with TAAR1 antag; counterscreen cell line, antagonist mode; in the data active means inhibition above about 22%;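 further: CHO-Ga16 host cells stimulated with ATP at an EC80 level; 0% = agonist EC80 plus vehicle and 100% = vehicle without agonist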
TAAR1 antag conf – human TAAR1 antagonists, retest of hits, confirmation, cell-based, fluorescence; shares compounds with TAAR1 antag; TAAR1-expressing cells, fluorescence antagonist read-out; inhibition, % at 3 µM; 40% of 2,400 active; AID 651785, 2012; in the data active means inhibition above about 49%;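 further: CHO-Ga16 host cells challenged with agonist PEA near its EC80; 0% = agonist at EC80 plus vehicle and 100% = vehicle with no agonist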
Ga16 ag counter-1 – calcium activation in Ga16-expressing cells, counter-screen for TAAR1 antagonist project, cell-based, fluorescence; shares compounds with TAAR1 antag; agonist counterscreen; activation, % at 3 µM; 18% of 2,400 active; AID 651953, 2012; in the data active means activation above about 12%;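 further: 0% = vehicle wells and 100% = saturating stimulus response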
TAAR1 ag count – TAAR1 activation by candidate antagonists – cell-based, fluorescence, counter-screen for TAAR1 antagonist project; 2% of 2,400 active; shares compounds with TAAR1 antag; activation, % at 3 µM; hTAAR1 cell line, agonist mode; in the data active means activation above about 37%;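 further: CHO cells stably expressing TAAR1 with calcium dye readout; 0% = DMSO vehicle and 100% = full agonist response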
TAAR1 ag conf – human TAAR1 agonists, retest of hits, confirmation, Fluo-8 calcium fluorescence, CHO RD-HGA16 cells; shares compounds with TAAR1 ag; scaled: DMSO 0%, maximal phenethylamine 100%; activation, % at 3 µM; 82% of 2,400 active; AID 651783, 2012;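 active means activation above a cutoff set at the run's mean compound activation plus 3 SD, cut at about 39% in these data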
Ga16 ag counter-2 – nonselective calcium mobilization agonists, CHO-Ga16 cells, counter-screen for hTAAR1 agonist project, cell-based, fluorescence, CHO-Ga16 parental line | activation, % at 3 µM | shares compounds with TAAR1 ag | 50% of 2,400 active | AID 651787, 2012 | Fluo-8 calcium fluorescence; normalized to maximal ATP response, DMSO zero;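 active means activation above the run cutoff, the mean activation over all tested wells plus 3 SD, cut at about 12% in these data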;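 further: 0% = DMSO wells and 100% = maximal ATP response on the peak over basal ratio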
TAAR1 desens – TAAR1 desensitization by agonist hits, confirmation, counter-screen for TAAR1 agonist project, cell-based, fluorescence, tachyphylaxis; shares compounds with TAAR1 ag; CHO RD-HGA16 hTAAR1, Fluo-8 calcium, beta-PEA response inhibition; inhibition, % at 3 µM; 46% of 2,400 active;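 active means inhibition above the run cutoff, the mean inhibition of all test compounds plus 3 SD, cut at about 49% in these data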;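 further: beta-PEA stimulus applied at its EC80; loss of beta-PEA calcium signal after compound pretreatment read as receptor desensitization; 0% = DMSO with beta-PEA at EC80 and 100% = DMSO alone without agonist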
Ga16 antag count – inhibition of ATP-evoked calcium response in CHO-Ga16 cells, counter-screen for TAAR1 agonist project, cell-based, fluorescence; 39% of 2,400 active; shares compounds with TAAR1 ag; AID 651952, 2012; CHO-Ga16 ATP-induced calcium, Fluo-8 fluorescence; inhibition, % at 3 µM;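 active means inhibition above the plate's mean compound inhibition plus 3 SD, computed per plate, cut at about 22% in these data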;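 further: 0% = EC80 ATP with DMSO and 100% = DMSO wells without ATP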
Active calls of the source: *; i = inactive; / = no result shown. Compounds with a hit are over-represented: about 3.9% of the library has one in this group of screens.

SMILES | CRFBP-R2 agonist | TAAR1 antag | TAAR1 ag | TMEM16A act | TMEM16A inh | CRFBP-R2 block | TAAR1 nonsel count | TAAR1 antag conf | Ga16 ag counter-1 | TAAR1 ag count | others
COc1ccc(-n2nnnc2C(c2cccs2)N2CCC(n3c(=O)[nH]c4ccccc43)CC2)cc1 (stereo not given) | / | 71* | 12 | / | / | / | 18 | 46 | 8 | 26
O=c1[nH]c2ccccc2n1C1CCN(C(c2cc3ccccc3o2)c2nnnn2Cc2ccccc2)CC1 (stereo not given) | / | 62* | 12 | / | / | / | 28* | 53* | 7 | 12
Cc1ccccc1CCNCc1ccc(Br)cc1 | -1 | 50* | 71* | i | i | -63 | / | / | / | / | TAAR1 ag conf=93*;Ga16 ag counter-2=14*;TAAR1 desens=67*;Ga16 antag count=12
O=C1NC(=O)N(CC2CCCO2)C(=O)/C1=C/c1cccs1 (stereo not given) | 0 | -37 | 4 | i | i | -19 | / | / | / | /
c1ccc(Cc2cnc(N3CCNCC3)nc2)cc1 | / | -18 | 45* | / | / | / | / | / | / | / | TAAR1 ag conf=58*;Ga16 ag counter-2=0;TAAR1 desens=19;Ga16 antag count=5
O=c1[nH]c2ccccc2n1C1CCN(C(c2cccs2)c2nnnn2-c2ccc3c(c2)OCCO3)CC1 (stereo not given) | / | 59* | 23 | / | / | / | 16 | 42 | 9 | 28
COc1ccc(-n2nnnc2C(C2CC2)N2CCC(n3c(=O)[nH]c4ccccc43)CC2)cc1 (stereo not given) | / | 72* | 32 | / | / | / | 19 | 51* | 11 | 18
COc1cccc(NP(=O)(Oc2ccccc2)Oc2ccccc2)c1 | -2 | 72* | 6 | i | i | -15 | 27* | 49* | 8 | 7
CC(Cc1ccccc1)NC(=O)/C=C/C(=O)O (stereo not given) | 1 | / | / | i | i | -9 | / | / | / | / | Ga16 ag counter-2=2;Ga16 antag count=2
Clc1ccc2c(c1)C(c1ccccc1Cl)=NCc1nnc(N3CCN(CCOc4ccccc4)CC3)n1-2 | 1 | 16 | 17 | i | i | 19 | / | / | / | /
COC(=O)C1=C(c2c(C)noc2C)C[C@@H]2CC[C@H]1N2C(=O)NCCOc1ccc(OC)cc1 | 0 | 4 | 9 | i | / | 9 | / | / | / | /
CN(c1ccc(O)cc1)c1ccc([N+](=O)[O-])c2nonc12 | 1 | 0 | 0 | / | / | -6 | / | / | / | /
C=C(C)CN1CC[C@]23c4c5ccc(O)c4O[C@H]2c2[nH]c4ccccc4c2C[C@@]3(O)C1C5 | / | / | / | / | i | / | / | / | / | /
CC(NC(=O)Cc1cccc2ccccc12)C(=O)N1CCC(=O)CC1 (stereo not given) | 0 | -2 | 1 | i | i | 8 | / | / | / | /
O=c1[nH]c(=O)n(-c2ccccc2F)c(O)c1/C=C1\C=Nc2ccccc21 | 3 | 22 | 25 | i | i | -30 | / | / | / | /
Cc1ccc2c(c1)N(C(=O)CCC(=O)N1CCC3(CC1)OCCO3)CC(C)O2 (stereo not given) | 0 | -16 | 2 | i | i | -8 | / | / | / | /
COc1ccc2c(CCN)c[nH]c2c1 | 0 | 6 | 52* | i | i | 5 | / | / | / | / | TAAR1 ag conf=80*;Ga16 ag counter-2=1;TAAR1 desens=45;Ga16 antag count=10
COc1ccccc1-n1c(-c2ccccc2Br)nc2ccccc2c1=O | 0 | 9 | -1 | i | i | 8 | / | / | / | /
CC(C)C[C@@H]1NC(=O)[C@H](Cc2ccccc2)N(C)C(=O)[C@H](C)NC(=O)c2ccccc2NC(=O)[C@H](Cc2ccc(O)cc2)N(C)C1=O | -1 | 70* | 10 | i | i | 11 | 32* | 52* | 8 | 8
Nc1ccc2nonc2c1[N+](=O)[O-] | 70* | 23 | 72* | i | i | -31 | / | / | / | / | TAAR1 ag conf=3;Ga16 ag counter-2=25*;TAAR1 desens=4;Ga16 antag count=9
CN1CCN(CC(=O)Nc2ccc([N+](=O)[O-])cc2C(=O)c2ccccc2)CC1 | 1 | 104* | 5 | i | i | -6 | 2 | -1 | 1 | 4
CC(=O)n1cc(C=C2C(=O)NC(=O)NC2=O)c2ccccc21 | 0 | -34 | 4 | i | i | -5 | / | / | / | /
